Data published in ChEMBL document CHEMBL1145749, “Inhibition of human immunodeficiency virus reverse transcriptase by synadenol triphosphate and its E-isomer” (J Med Chem, 2003).
Active and inactive are the calls of the source. No cut-off for these calls is given here.

What was measured:
[1] = test system: Nc1ncnc2c1ncn2[C@H]1C[C@H](O)[C@@H](COP(=O)(O)OP(=O)(O)OP(=O)(O)O)O1; experiment: Substrate Activity against HIV-1 reverse transcriptase (RT M184I)
Summary of the method: (§1)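 Purified recombinant HIV-1 RT M184V or M184I was assayed on MS2 RNA/22A primer at 37 °C (pH 7.8 Tris, 6 mM MgCl2, 150 mM KCl, 0.01% Triton X-100) with [3H]dATP as the only nucleotide substrate. Aliquots were taken 4–5 times onto DE81 filters and counted by scintillation. Km was taken from the Lineweaver–Burk plot without inhibitor.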

Human alphaherpesvirus 3 [2] = experiment: Antiviral selectivity against varicella zoster virus; exhibited wide range selectivity; type: functional, organism-based
Human betaherpesvirus 5 [3] = experiment: Antiviral selectivity against HCMV virus; exhibited wide range selectivity; type: functional, organism-based
[4] = test system: Human immunodeficiency virus 1; experiment: Antiviral selectivity against HIV-1 virus; exhibited wide range selectivity; type: functional, organism-based
Human gammaherpesvirus 4 [5] = experiment: Antiviral selectivity against EB virus; exhibited wide range selectivity; type: functional, organism-based
[6] = test system: Nc1ncnc2c1ncn2[C@H]1C[C@H](O)[C@@H](COP(=O)(O)OP(=O)(O)OP(=O)(O)O)O1; experiment: Substrate Activity against HIV-1 reverse transcriptase (RT M184V); summary of the method: as §1
[7] = Ratio of inhibitory activity of compound to that of substrate activity of dATP against RT M184I enzyme was determined
Summary of the method: (§2)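 Recombinant HIV-1 RT (wild-type, M184V or M184I) was expressed in E. coli JM109 with 1 mM IPTG for 5 h, then purified on Q and SP columns to >90% purity. Assay used MS2 RNA/22A DNA primer in 50 mM Tris-HCl pH 7.8, 6 mM MgCl2, 150 mM KCl and 0.01% Triton X-100. Synthesis was distributive, with [3H]dATP as the only nucleotide, at 37 °C. Timed aliquots were spotted on DE81 and counted by scintillation. Ki came from the abscissa intercept of the Lineweaver–Burk replot. Ratio was Ki over dATP Km.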

[8] = Ratio of inhibitory activity of compound to that of substrate activity of dATP against RT wt enzyme was determined; summary of the method: as §2
[9] = Ratio of inhibitory activity of compound to that of substrate activity of dATP against RT M184V enzyme was determined; summary of the method: as §2
Human alphaherpesvirus 3 [10] = experiment: Antiviral selectivity against varicella zoster virus; Inactive; type: functional, organism-based
Human gammaherpesvirus 4 [11] = experiment: Antiviral selectivity against […]; Inactive; type: functional, organism-based
Human betaherpesvirus 5 [12] = experiment: Antiviral selectivity against HCMV virus; Inactive; type: functional, organism-based
[13] = test system: Human immunodeficiency virus 1; experiment: Antiviral selectivity against HIV-1 virus; Inactive; type: functional, organism-based
[14] = test system: Human immunodeficiency virus 1; experiment: Antiviral selectivity against HIV-1 virus; Significant activity; type: functional, organism-based

## Human immunodeficiency virus type 1 reverse transcriptase (Human immunodeficiency virus 1), Q72547 M184I
[1]
  Km: 0.38 µM

## Nc1ncnc2c1ncn2/C=C1/CC1CO (stereo not given)
Human alphaherpesvirus 3 [2]
  Antiviral selectivity: exhibited wide range selectivity
Human betaherpesvirus 5 [3]
  Antiviral selectivity: exhibited wide range selectivity
[4]
  Antiviral selectivity: exhibited wide range selectivity
Human gammaherpesvirus 4 [5]
  Antiviral selectivity: exhibited wide range selectivity

## Human immunodeficiency virus type 1 reverse transcriptase (Human immunodeficiency virus 1), Q72547 M184V
[6]
  Km: 0.38 µM

## Nc1ncnc2c1ncn2/C=C1\CC1COP(=O)(O)OP(=O)(O)OP(=O)(O)O (stereo not given)
[7]
  Ki/Km: 187
[8]
  Ki/Km: 25
[9]
  Ki/Km: 137

## Nc1ncnc2c1ncn2/C=C1/CC1COP(=O)(O)OP(=O)(O)OP(=O)(O)O (stereo not given)
[7]
  Ki/Km: 6.3
[8]
  Ki/Km: 0.8
[9]
  Ki/Km: 4.5

## Nc1ncnc2c1ncn2/C=C1\CC1CO (stereo not given)
Human alphaherpesvirus 3 [10]
  IA: inactive
Human gammaherpesvirus 4 [11]
  IA: inactive
Human betaherpesvirus 5 [12]
  IA: inactive
[13]
  IA: inactive

## COC(=O)C(C)NP(=O)(OCC1C/C1=C\n1cnc2c(N)ncnc21)Oc1ccccc1 (stereo not given)
[14]
  Anti-HIV activity: Significant activity

## Nc1ncnc2c1ncn2[C@H]1CC[C@@H](COP(=O)(O)OP(=O)(O)OP(=O)(O)O)O1
[7]
  Ki/Km: 3.2
[8]
  Ki/Km: 1.2
[9]
  Ki/Km: 1.3
